Activity calls are given as the source filed them. The calls are words filed in the database; no cut-off is given here.
What was measured:
[1] = Binding affinity to Fe(2+) ions assessed as percent parent peaks remaining by electrospray ionization mass spectrometry; set-up: concentration or dose not given beside the values
Method in brief: (§1)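 Metal ion stocks (1 mM in double-distilled water) were prepared from ammonium iron(II) sulfate, iron(III) nitrate, copper(I) chloride, copper(II) chloride, zinc chloride, magnesium chloride or calcium chloride. Each was mixed with compound at metal:compound ratios of 10:1, 1:1 and 1:10, keeping the final compound concentration at 50 μM.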

[2] = Binding affinity to Fe(3+) ions assessed as percent parent peaks remaining by electrospray ionization mass spectrometry; set-up: concentration or dose not given beside the values; method in brief: as §1
[3] = Binding affinity to Cu(1+) ions assessed as percent parent peaks remaining by electrospray ionization mass spectrometry; set-up: concentration or dose not given beside the values; method in brief: as §1
[4] = Binding affinity to Cu(2+) ions assessed as percent parent peaks remaining by electrospray ionization mass spectrometry; set-up: concentration or dose not given beside the values; method in brief: as §1
[5] = Binding affinity to Zn(2+) ions assessed as percent parent peaks remaining by electrospray ionization mass spectrometry; set-up: concentration or dose not given beside the values; method in brief: as §1
[6] = Binding affinity to Ca(2+) ions assessed as percent parent peaks remaining by electrospray ionization mass spectrometry; set-up: concentration or dose not given beside the values; method in brief: as §1
[7] = Binding affinity to Mg(2+) ions assessed as percent parent peaks remaining by electrospray ionization mass spectrometry; set-up: concentration or dose not given beside the values; method in brief: as §1
SRA1 [8] = assay: Cytoprotection in human SRA1 cells assessed as protection against H2O2-induced cell death after 2 hrs by MTS assay; format: functional, cell-based
Method in brief: (§2)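 Cells are seeded at 1 × 10⁴ per well and pre-treated 1 hr in FBS-free medium with 100 μM compound, then given 1 mM H2O2, or 1 mM H2O2 plus 1 mM iron(II) chloride (Fenton), for 2 hr. After a PBS wash, MTS is added in blank medium for 1.5 hr at 37 °C and read at 490 nm. Results are normalized to cells without H2O2 (100%), mean ± SD of three experiments.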

SRA1 [9] = assay: Cytoprotection in human SRA1 cells assessed as protection against Fenton's reagent-induced cell death after 2 hrs by MTS assay; format: functional, cell-based; method in brief: as §2
ARPE-19 [10] = assay: Cytoprotection in human ARPE19 cells assessed as protection against Fenton's reagent-induced cell death after 2 hrs by MTS assay; format: functional, cell-based; method in brief: as §2
HAh [11] = assay: Cytoprotection in human HAh cells assessed as protection against Fenton's reagent-induced cell death after 2 hrs by MTS assay; format: functional, cell-based; method in brief: as §2
SRA1 [12] = assay: Antioxidant activity in human SRA1 cells assessed as inhibition of H2O2-induced reduction of cellular glutathione level after 2 hrs by DTNB method; format: functional, cell-based
Method in brief: (§3)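 Cells are pre-incubated 1 hr in FBS-free medium with 100 μM compound, then given 1 mM H2O2, or 1 mM H2O2 plus 1 mM iron(II) chloride (Fenton), for 2 hr. Cells are washed with PBS, scraped and homogenized; supernatant protein is measured by Bradford. Homogenate is deproteinized with 20% TCA, and GSH is read at 412 nm (DTNB). Values are nmol GSH/mg protein, normalized to unexposed cells (100%), in triplicate.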

SRA1 [13] = assay: Antioxidant activity in human SRA1 cells assessed as inhibition of Fenton's reagent-induced reduction of cellular glutathione level after 2 hrs by DTNB method; format: functional, cell-based; method in brief: as §3
ARPE-19 [14] = assay: Antioxidant activity in human […] cells assessed as inhibition of Fenton's reagent-induced reduction of cellular glutathione level after 2 hrs by DTNB method; format: functional, cell-based; method in brief: as §3
HAh [15] = assay: Antioxidant activity in human HAh cells assessed as inhibition of Fenton's reagent-induced reduction of cellular glutathione level after 2 hrs by DTNB method; format: functional, cell-based; method in brief: as §3

Structure (SMILES) | Activity [1] [%] | Activity [2] [%] | Activity [3] [%] | Activity [4] [%] | Activity [5] [%] | Activity [6] [%] | Activity [7] [%] | Activity (SRA1 [8]) | Activity (SRA1 [9]) | Activity (ARPE-19 [10]) | Activity (HAh [11]) | Activity (SRA1 [12]) | Activity (SRA1 [13]) | Activity (ARPE-19 [14]) | Activity (HAh [15])
CN(C)S(=O)(=O)N1CC(=O)N(c2ncc(O)cn2)C(=O)C1 | 6.9 | 8.2 | 4.2 | 3 | 12.7 | 100 | 100 | Active | Active | Active | Active | Active | Active | Active | Active
COc1nc(N2CCN(S(=O)(=O)N(C)C)CC2)nc(OC)c1O | 100 | 100 | 100 | 100 | 100 | 100 | 100 | Active | Active | Active | Active | Active |  | Active | Active
CN(C)S(=O)(=O)N1CCN(c2ncccn2)CC1 | 100 | 100 | 100 | 100 | 100 | 100 | 100 | inactive |  |  |  | inactive |  |  | 
CN(C)S(=O)(=O)N1CCN(c2ncc(O)cn2)CC1 | 100 | 100 | 100 | 100 | 100 | 100 | 100 | Active | Active | Active | Active | Active |  | Active | Active
CN(C)S(=O)(=O)N1CC(=O)N(c2ncccn2)C(=O)C1 | 8.1 | 10 | 3.6 | 4.4 | 15.3 | 100 | 100 | inactive |  | Active | Active | inactive | Active | Active | Active
Cc1c(C)c2c(c(C)c1O)CCC(C)(C(=O)O)O2 (stereo unspecified) |  |  |  |  |  |  |  | Active |  |  |  |  |  |  | Active
COc1cc(OC)nc(N2CCN(S(=O)(=O)N(C)C)CC2)n1 | 100 | 100 | 100 | 100 | 100 | 100 | 100 | inactive |  |  |  | inactive |  |  | 
COc1cc(OC)nc(N2C(=O)CN(S(=O)(=O)N(C)C)CC2=O)n1 | 7.3 | 7.6 | 4.1 | 3.4 | 13.8 | 100 | 100 | inactive |  | Active | Active | inactive | Active | Active | Active
COc1nc(N2C(=O)CN(S(=O)(=O)N(C)C)CC2=O)nc(OC)c1O | 7.5 | 8.2 | 4 | 3.6 | 14.6 | 100 | 100 | Active | Active | Active | Active | Active | Active | Active | Active

— ChEMBL document CHEMBL1156826, “Multifunctional antioxidants for the treatment of age-related diseases” (J Med Chem, 2010)
